Assay results from ChEMBL document CHEMBL5233208, “Optimization of P2Y12 Antagonist Ethyl 6-(4-((Benzylsulfonyl)carbamoyl)piperidin-1-yl)-5-cyano-2-methylnicotinate (AZD1283) Led to the Discovery of an Oral Antiplatelet Agent with Improved Druglike Properties” (J Med Chem, 2019).
One block for each molecule: values may come before it.

Tests used:
Homo sapiens = organism: Homo sapiens; test: Antiplatelet activity in human platelet-rich plasma assessed as inhibition of ADP-induced platelet aggregation by aggregometry; format: functional
How it was run: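 Human PRP from healthy donors free of aspirin/NSAIDs for at least two weeks, drawn into ACD; PRP spun at 300 g for 10 min, PPP at 2000 g. Compound in 0.5% DMSO preincubated 2 min at 37 °C with stirring (900 rpm). Aggregation induced by 10 μM ADP (final) and followed optically for 5 min.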

[1] = Metabolic stability in rat liver microsomes assessed as half life at […] measured up to 60 mins in presence of NADPH regeneration system by LC-MS/MS analysis; format: ADME, Microsome
[2] = Metabolic stability in dog liver microsomes assessed as half life at […] measured up to 60 mins in presence of NADPH regeneration system by LC-MS/MS analysis; format: ADME, Canis lupus familiaris, Microsome
[3] = Metabolic stability in human liver microsomes assessed as half life at […] measured up to 60 mins in presence of NADPH regeneration system by LC-MS/MS analysis; format: ADME, Microsome
[4] = Cmax in Sprague-Dawley rat at 5 mg/kg,po measured up to 24 hrs by LC-MS/MS analysis; format: ADME, organism-based; parameters: time < 24 hrs, dose 5 mg/kg, route po; settings: in vivo
[5] = Half life in Sprague-Dawley rat at 5 mg/kg,po measured up to 24 hrs by LC-MS/MS analysis; format: ADME, organism-based; settings: in vivo
[6] = Tmax in Sprague-Dawley rat at 5 mg/kg,po measured up to 24 hrs by LC-MS/MS analysis; format: ADME, organism-based; settings: in vivo
[7] = AUC (0 to infinity) in Sprague-Dawley rat at 5 mg/kg,po measured up to 24 hrs by LC-MS/MS analysis; format: ADME, organism-based; parameters: time < 24 hrs, dose 5 mg/kg, route po; settings: in vivo
[8] = MRT in Sprague-Dawley rat at 5 mg/kg,po measured up to 24 hrs by LC-MS/MS analysis; format: ADME, organism-based; settings: in vivo
Cytochrome P450 1A2 = molecular target: T1, Cytochrome P450 1A2 (Homo sapiens, UniProt P05177); test: Inhibition of CYP1A2 in human liver microsomes using phenacetin as substrate preincubated for 10 mins followed by NADPH addition and measured after 15 mins by LC-MS/MS analysis
T1 sequence (P05177 whole entry): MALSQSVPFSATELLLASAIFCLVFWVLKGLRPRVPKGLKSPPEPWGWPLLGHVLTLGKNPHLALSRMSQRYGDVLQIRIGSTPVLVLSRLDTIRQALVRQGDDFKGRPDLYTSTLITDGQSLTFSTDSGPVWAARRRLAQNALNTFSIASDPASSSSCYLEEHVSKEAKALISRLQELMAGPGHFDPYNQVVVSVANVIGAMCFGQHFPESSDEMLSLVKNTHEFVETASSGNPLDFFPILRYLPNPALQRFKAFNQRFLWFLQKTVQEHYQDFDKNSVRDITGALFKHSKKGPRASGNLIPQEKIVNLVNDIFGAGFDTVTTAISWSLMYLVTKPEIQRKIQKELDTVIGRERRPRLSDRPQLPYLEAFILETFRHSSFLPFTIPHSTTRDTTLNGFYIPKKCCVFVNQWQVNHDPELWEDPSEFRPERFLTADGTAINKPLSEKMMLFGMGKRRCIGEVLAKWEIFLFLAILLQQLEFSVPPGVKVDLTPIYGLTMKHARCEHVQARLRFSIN

Cytochrome P450 2C9 = Cytochrome P450 2C9 (Homo sapiens, UniProt P11712); test: Inhibition of CYP2C9 in human liver microsomes using tolbutamide as substrate preincubated for 10 mins followed by NADPH addition and measured after 15 mins by LC-MS/MS analysis
Cytochrome P450 2C19 = Cytochrome P450 2C19 (Homo sapiens, UniProt P33261); test: Inhibition of CYP2C19 in human liver microsomes using S-mephenytoin as substrate preincubated for 10 mins followed by NADPH addition and measured after 15 mins by LC-MS/MS analysis
Cytochrome P450 2D6 = Cytochrome P450 2D6 (Homo sapiens, UniProt P10635); test: Inhibition of CYP2D6 in human liver microsomes using dextromethorphan as substrate preincubated for 10 mins followed by NADPH addition and measured after 15 mins by LC-MS/MS analysis
Cytochrome P450 3A4 [9] = molecular target: T2, Cytochrome P450 3A4 (Homo sapiens, UniProt P08684); test: Inhibition of CYP3A4 in human liver microsomes using Midazolam as substrate preincubated for 10 mins followed by NADPH addition and measured after 15 mins by LC-MS/MS analysis
Cytochrome P450 3A4 [10] = molecular target: T2, Cytochrome P450 3A4; test: Inhibition of CYP3A4 in human liver microsomes using testosterone as substrate preincubated for 10 mins followed by NADPH addition and measured after 15 mins by LC-MS/MS analysis
[11] = Metabolic stability in rat liver microsomes assessed as intrinsic clearance at 0.1 µM measured up to 60 mins in presence of NADPH regeneration system by LC-MS/MS analysis; settings: 1 h
[12] = Metabolic stability in dog liver microsomes assessed as intrinsic clearance at 0.1 µM measured up to 60 mins in presence of NADPH regeneration system by LC-MS/MS analysis; settings: 1 h
[13] = Metabolic stability in human liver microsomes assessed as intrinsic clearance at 0.1 µM measured up to 60 mins in presence of NADPH regeneration system by LC-MS/MS analysis; settings: 1 h

T2 sequence (P08684 whole entry): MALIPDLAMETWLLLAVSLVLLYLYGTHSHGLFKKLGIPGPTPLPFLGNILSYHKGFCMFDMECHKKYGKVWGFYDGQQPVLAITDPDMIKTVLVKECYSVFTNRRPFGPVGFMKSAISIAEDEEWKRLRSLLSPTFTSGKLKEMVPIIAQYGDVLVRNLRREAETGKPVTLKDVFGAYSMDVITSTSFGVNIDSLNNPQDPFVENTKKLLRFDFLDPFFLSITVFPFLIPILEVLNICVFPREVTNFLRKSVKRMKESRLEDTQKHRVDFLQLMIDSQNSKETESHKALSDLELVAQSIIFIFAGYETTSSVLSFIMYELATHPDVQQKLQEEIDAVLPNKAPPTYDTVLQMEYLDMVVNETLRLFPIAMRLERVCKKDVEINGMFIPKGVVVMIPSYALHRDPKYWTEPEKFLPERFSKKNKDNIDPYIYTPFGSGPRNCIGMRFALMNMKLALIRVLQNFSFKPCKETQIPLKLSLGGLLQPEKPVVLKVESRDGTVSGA
Sequence of Cytochrome P450 2C9 (P11712 whole entry): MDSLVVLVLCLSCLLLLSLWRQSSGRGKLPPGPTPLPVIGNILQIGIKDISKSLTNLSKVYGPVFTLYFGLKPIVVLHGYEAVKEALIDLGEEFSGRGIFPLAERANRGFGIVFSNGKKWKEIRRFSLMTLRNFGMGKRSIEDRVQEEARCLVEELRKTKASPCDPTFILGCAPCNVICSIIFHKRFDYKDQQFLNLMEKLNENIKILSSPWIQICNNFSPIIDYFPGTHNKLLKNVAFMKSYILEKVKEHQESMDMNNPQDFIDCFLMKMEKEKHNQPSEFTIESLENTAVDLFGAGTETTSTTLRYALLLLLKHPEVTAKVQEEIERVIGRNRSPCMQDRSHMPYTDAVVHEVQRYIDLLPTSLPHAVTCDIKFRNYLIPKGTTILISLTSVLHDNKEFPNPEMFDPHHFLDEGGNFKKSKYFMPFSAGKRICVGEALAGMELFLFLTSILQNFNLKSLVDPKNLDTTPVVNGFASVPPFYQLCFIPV
Sequence of Cytochrome P450 2C19 (P33261 whole entry): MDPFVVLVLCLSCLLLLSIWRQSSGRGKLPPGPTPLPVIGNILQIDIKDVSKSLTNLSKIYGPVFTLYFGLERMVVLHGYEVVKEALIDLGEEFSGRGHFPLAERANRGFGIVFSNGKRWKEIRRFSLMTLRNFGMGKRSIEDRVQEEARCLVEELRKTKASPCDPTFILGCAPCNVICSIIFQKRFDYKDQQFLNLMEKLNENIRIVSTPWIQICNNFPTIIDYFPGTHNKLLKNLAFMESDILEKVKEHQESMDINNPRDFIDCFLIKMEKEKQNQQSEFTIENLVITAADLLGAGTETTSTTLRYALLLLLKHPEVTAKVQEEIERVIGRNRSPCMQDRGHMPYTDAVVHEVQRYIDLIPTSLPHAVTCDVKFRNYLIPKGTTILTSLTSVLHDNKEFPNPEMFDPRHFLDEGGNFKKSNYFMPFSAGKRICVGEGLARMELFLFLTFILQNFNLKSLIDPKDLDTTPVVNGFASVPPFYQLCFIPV
Sequence of Cytochrome P450 2D6 (P10635 whole entry): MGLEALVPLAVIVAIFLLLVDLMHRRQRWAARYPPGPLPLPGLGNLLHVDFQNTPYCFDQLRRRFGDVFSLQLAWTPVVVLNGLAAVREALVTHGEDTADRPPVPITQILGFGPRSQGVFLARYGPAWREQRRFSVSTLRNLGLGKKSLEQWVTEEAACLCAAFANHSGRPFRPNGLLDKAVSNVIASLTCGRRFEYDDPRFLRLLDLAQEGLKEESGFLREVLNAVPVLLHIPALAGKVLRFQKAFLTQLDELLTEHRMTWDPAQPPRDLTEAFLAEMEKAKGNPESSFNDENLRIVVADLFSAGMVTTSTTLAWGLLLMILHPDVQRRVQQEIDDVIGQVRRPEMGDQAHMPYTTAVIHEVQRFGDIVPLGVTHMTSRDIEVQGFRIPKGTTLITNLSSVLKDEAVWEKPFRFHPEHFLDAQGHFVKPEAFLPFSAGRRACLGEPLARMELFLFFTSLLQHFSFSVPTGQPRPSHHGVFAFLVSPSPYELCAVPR

- IC50 (Homo sapiens): 37.2 µM
SMILES: N#Cc1cc2c(nc1N1CCC(F)(C(=O)NS(=O)(=O)Cc3ccc(Cl)cc3)CC1)COC2=O

- IC50 (Homo sapiens): > 300 µM
SMILES: CN1Cc2nc(N3CCC(C(=O)NS(=O)(=O)Cc4ccccc4)CC3)c(C#N)cc2C1=O

- IC50 (Homo sapiens): 6.68 µM
SMILES: CC1(C(=O)NS(=O)(=O)Cc2ccccc2)CCN(c2nc3c(cc2C#N)C(=O)OC3)CC1

- IC50 (Homo sapiens): 5.2 µM
SMILES: N#Cc1cc2c(nc1N1CCC(C(=O)NS(=O)(=O)Cc3ccc(F)cc3F)CC1)COC2=O

- IC50 (Homo sapiens): > 300 µM
SMILES: N#Cc1cc2c(nc1N1CCC(C(=O)NS(=O)(=O)Cc3ccccc3)CC1)CNC2=O

- IC50 (Homo sapiens): 23.7 µM
SMILES: N#Cc1cc2c(nc1N1CCC(C(=O)NS(=O)(=O)Cc3ccccc3F)CC1)COC2=O

- IC50 (Homo sapiens): 3.5 µM
SMILES: N#Cc1cc2c(nc1N1CCC(C(=O)NS(=O)(=O)Cc3ccc(F)cc3)CC1)COC2=O

- IC50 (Homo sapiens): 8.9 µM
SMILES: N#Cc1ccc(CS(=O)(=O)NC(=O)C2CCN(c3nc4c(cc3C#N)C(=O)OC4)CC2)cc1

- IC50 (Homo sapiens): 4.47 µM
- half-life [1]: 2.53 h
- half-life [2]: 2.85 h
- half-life [3]: 1.32 h
- Cmax [4]: 225 ng/mL
- half-life [5]: 2.4 h
- Tmax [6]: 0.25 h
- AUC(0-inf) [7]: 417 ng·h/mL
- MRT [8]: 2.31 h
- IC50 (Cytochrome P450 1A2): > 50 µM
- IC50 (Cytochrome P450 2C9): > 50 µM
- IC50 (Cytochrome P450 2C19): 28.5 µM
- IC50 (Cytochrome P450 2D6): > 50 µM
- IC50 (Cytochrome P450 3A4 [9]): > 50 µM
- IC50 (Cytochrome P450 3A4 [10]): > 50 µM
- intrinsic clearance [11]: 13.8 mL/min/g
- intrinsic clearance [12]: 12.3 mL/min/g
- intrinsic clearance [13]: 26.6 mL/min/g
SMILES: N#Cc1cc2c(nc1N1CCC(C(=O)NS(=O)(=O)c3ccc(Cl)s3)CC1)COC2=O

- IC50 (Homo sapiens): 32.8 µM
SMILES: Cc1ccc(CS(=O)(=O)NC(=O)C2(F)CCN(c3nc4c(cc3C#N)C(=O)OC4)CC2)cc1

- IC50 (Homo sapiens): 37.1 µM
SMILES: N#Cc1cc2c(nc1N1CCC(F)(C(=O)NS(=O)(=O)c3ccc(Cl)s3)CC1)COC2=O

- IC50 (Homo sapiens): 9.95 µM
SMILES: CC(c1ccccc1)S(=O)(=O)NC(=O)C1(F)CCN(c2nc3c(cc2C#N)C(=O)OC3)CC1 (stereo not given)

- IC50 (Homo sapiens): > 300 µM
SMILES: CC1OC(=O)c2cc(C#N)c(N3CCC(C(=O)NS(=O)(=O)Cc4ccccc4)C3)nc21 (stereo not given)

- IC50 (Homo sapiens): 30.5 µM
SMILES: N#Cc1cc2c(nc1N1CCC(C(=O)NS(=O)(=O)Cc3cc(Cl)cc(Cl)c3)CC1)COC2=O

- IC50 (Homo sapiens): 4.28 µM
SMILES: Cc1ccc(CS(=O)(=O)NC(=O)C2CCN(c3nc4c(cc3C#N)C(=O)OC4)CC2)cc1

- IC50 (Homo sapiens): 117 µM
SMILES: N#Cc1cc2c(nc1N1CCC(C(=O)NS(=O)(=O)Cc3ccccc3)CC1)CCCC2=O

- IC50 (Homo sapiens): 3.01 µM
- Cmax [4]: 877 ng/mL
- half-life [5]: 1.9 h
- Tmax [6]: 0.25 h
- AUC(0-inf) [7]: 1350 ng·h/mL
- MRT [8]: 2.58 h
SMILES: CC1(C(=O)NS(=O)(=O)Cc2ccc(Cl)cc2)CCN(c2nc3c(cc2C#N)C(=O)OC3)CC1

- IC50 (Homo sapiens): 15.9 µM
SMILES: N#Cc1cc2c(nc1N1CCC(C(=O)NS(=O)(=O)Cc3ccc(C(F)(F)F)cc3)CC1)COC2=O
